# Measurements published in ChEMBL document CHEMBL3351262, “Design and synthesis of new benzimidazole-carbazole conjugates for the stabilization of human telomeric DNA, telomerase inhibition, and their selective action on cancer cells” (J Med Chem, 2014).
# Activity calls are given as the source filed them. The calls are words filed in the database; no cut-off is given here.
# Key:
# [1] = Binding affinity to human Hum21 [5'-G3(T2AG3)3-3'] G-quadruplex DNA at 0.4 uM in 10 mM pH 7.4 Tris-Hcl buffer containing 0.1 mM EDTA and 0.1 mM NaCl by fluorescence spectroscopy
# [2] = tested on: Calf thymus DNA; assay: Binding affinity to calf thymus DNA at 0.4 uM in 10 mM pH 7.4 Tris-Hcl buffer containing 0.1 mM EDTA and 40 mM NaCl by fluorescence spectroscopy; format: nucleic-acid assay; conditions: Bos taurus
# Outline: (§1)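 CT DNA was in the same Tris/EDTA buffer with 40 mM NaCl. 0.4 μM ligand was titrated with preformed DNA, incubated 10 min at 20 °C, and excited at 300 or 330 nm. Kd and binding stoichiometry n came from the emission titration.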
# [3] = Displacement of thiazole orange from human Hum21 [5'-G3(T2AG3)3-3'] G-quadruplex DNA in presence of 10 mM pH 7.4 Tris-Hcl buffer containing 0.1 mM EDTA and […] by fluorescent intercalator displacement assay
# [4] = Displacement of thiazole orange from calf thymus double stranded DNA in presence of 10 mM pH 7.4 Tris-Hcl buffer containing 0.1 mM EDTA and […] by fluorescent intercalator displacement assay; parameters: species or system Bos taurus
# [5] = Displacement of thiazole orange from telomeric duplex DNA (unknown origin) in presence of 10 mM pH 7.4 Tris-Hcl buffer containing 0.1 mM EDTA and […] by fluorescent intercalator displacement assay
# [6] = organism: Homo sapiens; assay: Binding affinity to human Hum21 [5'-G3(T2AG3)3-3'] G-quadruplex DNA in 10 mM pH 7.4 Tris-Hcl buffer containing 0.1 mM EDTA and […] by CD spectroscopy
# [7] = organism: Homo sapiens; assay: Binding affinity to human Hum21 [5'-G3(T2AG3)3-3'] G-quadruplex DNA assessed as change in melting temperature in 10 mM pH 7.4 Tris-Hcl buffer containing 0.1 mM EDTA and 0.1 mM NaCl […] (reference value: 7 to 10 degC)
# [8] = organism: Homo sapiens; assay: Binding affinity to human Hum21 [5'-G3(T2AG3)3-3'] G-quadruplex DNA assessed as change in melting temperature in 10 mM pH 7.4 Tris-Hcl buffer containing 0.1 mM EDTA and […] measured after 12 hrs by UV-Vis absorption sperctrometry (reference value: 7 to 13 degC)
# [9] = tested on: Calf thymus DNA; assay: Binding affinity to calf thymus DNA in 10 mM pH 7.4 Tris-Hcl buffer containing 0.1 mM EDTA and 40 mM NaCl by fluorescence spectroscopy; format: nucleic-acid assay, Bos taurus; outline: as §1
# [10] = Selectivity index, ratio of Kd for calf thymus DNA to Kd for human Hum21 [5'-G3(T2AG3)3-3'] G-quadruplex DNA
# Outline: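 Selectivity is the ratio of fluorescence-titration Kd for CT DNA (Tris-HCl pH 7.4, 40 mM NaCl, 0.1 mM EDTA) to Kd for preformed Hum21 G4 DNA (Tris-HCl pH 7.4, 0.1 M NaCl/KCl, 0.1 mM EDTA).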
# [11] = target: T1, Telomerase reverse transcriptase (Homo sapiens, UniProt O14746); assay: Inhibition of telomerase isolated form human A549 cells by TRAP-LIG assay
# [12] = tested on: HeLa; assay: Cytotoxicity against human HeLa cells at 2 and 5 uM after 15 days by MTT assay
# [13] = target: T1, Telomerase reverse transcriptase; assay: Total inhibition of telomerase isolated form human A549 cells by TRAP-LIG assay
# [14] = tested on: HEK-293T; assay: Cytotoxicity against transformed HEK293T cells at 2 and 5 uM after 15 days by MTT assay; conditions: Homo sapiens
# [15] = tested on: Calf thymus DNA; assay: Binding affinity to calf thymus DNA in 10 mM pH 7.4 Tris-Hcl buffer containing 0.1 mM EDTA and 40 mM NaCl by CD spectroscopy; conditions: Bos taurus
# [16] = Binding affinity to human Hum21 [5'-G3(T2AG3)3-3'] G-quadruplex DNA at 5 uM in 10 mM pH 7.4 Tris-Hcl buffer containing 0.1 mM EDTA and 0.1 M KCl by UV-Vis absorption sperctrometry
# [17] = Binding affinity to human Hum21 [5'-G3(T2AG3)3-3'] G-quadruplex DNA at 5 uM in 10 mM pH 7.4 Tris-Hcl buffer containing 0.1 mM EDTA and 0.1 M NaCl by UV-Vis absorption sperctrometry
# [18] = Binding affinity to human Hum21 [5'-G3(T2AG3)3-3'] G-quadruplex DNA at 0.4 uM in 10 mM pH 7.4 Tris-Hcl buffer containing 0.1 mM EDTA and […] by fluorescence spectroscopy
# [19] = organism: Homo sapiens; assay: Induction of formation of human Hum21 [5'-G3(T2AG3)3-3'] G-quadruplex DNA at [compound]/[DNA] ratio of 5 in 10 mM pH 7.4 Tris-Hcl buffer containing 0.1 mM EDTA and […] by CD spectroscopy
# Outline: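 Hum21 was folded in the presence of ligand at the stated [L]:[DNA] ratio in 10 mM Tris-HCl pH 7.4, 0.1 mM EDTA, 0.1 M KCl or NaCl. Annealing was 95 °C for 5 min with slow cooling to 24 °C over 24 h. Topology was read from CD spectra recorded at 20 °C.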
# [20] = organism: Homo sapiens; assay: Stabilization of 32P-ATP labeled human Hum21 [5'-G3(T2AG3)3-3'] G-quadruplex DNA assessed as protection against S1 nuclease-mediated degradation at 2.5 to 5 uM pre-incubated for 4 hrs before S1 nuclease addition by PAGE method
# Outline: (§2)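 5′-32P-labelled Hum21 was mixed with cold DNA and annealed in KCl; lanes were run in 50 mM KCl. G4 DNA was pre-incubated with ligand for 4 h. 2 μM DNA was digested with 20 U S1 nuclease for 2 min, quenched with acetate/CT DNA/EDTA stop buffer, and ethanol precipitated. Products ran on a 15% polyacrylamide urea sequencing gel beside an A+G ladder and were imaged by phosphorimager.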
# [21] = tested on: HFF; assay: Cytotoxicity against HFF cells at 0.5 to 8 uM after 72 hrs by MTT assay; format: cell-based; conditions: human
# Outline: (§3)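 Cells were seeded at 15.0 × 10³/well and grown 72 h to >70% confluency. They were treated with ligand or 0.1% DMSO in 10% FBS for 72 h at 37 °C, 5% CO2, then given fresh DMEM/10% FBS. MTT (5 mg/mL stock) was added for 4 h, formazan dissolved in DMSO, and read at 595 nm. Viability was normalized to untreated cells after DMSO-blank subtraction. Doses were run in triplicate, with at least three independent experiments.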
# [22] = tested on: HEK-293T; assay: Cytotoxicity against transformed HEK293T cells at 0.5 to 8 uM after 72 hrs by MTT assay; format: functional, cell-based; conditions: Homo sapiens; outline: as §3
# [23] = tested on: A549; assay: Cytotoxicity against human A549 cells at 0.5 to 8 uM after 72 hrs by MTT assay; format: functional, cell-based; outline: as §3
# [24] = tested on: HeLa; assay: Cytotoxicity against human HeLa cells at 0.5 to 8 uM after 72 hrs by MTT assay; format: functional, cell-based; outline: as §3
# [25] = tested on: HEK-293T; assay: Cytotoxicity against transformed HEK293T cells after 72 hrs by MTT assay; format: functional, cell-based; conditions: Homo sapiens; outline: as §3
# [26] = tested on: A549; assay: Cytotoxicity against human A549 cells after 72 hrs by MTT assay; format: functional, cell-based; conditions: A549, 72 h; outline: as §3
# [27] = tested on: HeLa; assay: Cytotoxicity against human HeLa cells after 72 hrs by MTT assay; format: functional, cell-based; outline: as §3
# [28] = tested on: HeLa; assay: Induction of apoptosis in human HeLa cells at 10 uM after 12 hrs by Annexin V and propidium iodide staining based FACS analysis; format: functional
# Outline: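 HeLa cells were seeded at 0.25 million per well, and after 24 h exposed to 10 μM ligand for 12 h. Cells were washed, trypsinized and resuspended in HEPES binding buffer (0.14 M NaCl, 2.5 mM CaCl2). They were stained with Annexin V-FITC and PI (final 1 μg/mL, 5 min), then analyzed by flow cytometry. Gated Annexin-only-positive cells were scored as apoptotic.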
# [29] = Drug uptake in nucleus of human HeLa cells at 10 uM after 12 hrs by confocal microscopy; format: ADME, cell-based
# Outline: (§4)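 Cells were grown on glass coverslips and treated with 10 μM ligand for 12 h. They were washed in DPBS, fixed in 4% paraformaldehyde for 10 min, and permeabilized with 0.1% Triton X-100 for 5 min. Nuclei were counterstained with propidium iodide. Blue ligand fluorescence and nuclear localization were imaged by confocal microscopy.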
# [30] = Drug uptake in nucleus of human HeLa cells at 10 uM after 12 hrs by propidium iodide staining; format: ADME, cell-based; outline: as §4
# [31] = Drug uptake in cytoplasm of HFF cells at 10 uM after 12 hrs by confocal microscopy; format: ADME, cell-based; conditions: human; outline: as §4
# [32] = tested on: HeLa; assay: Induction of apoptosis in human HeLa cells assessed as nuclear fragmentation at 10 uM after 12 hrs by propidium iodide staining based FACS analysis; format: functional, cell-based
# [33] = tested on: HFF; assay: Induction of apoptosis in HFF cells assessed as nuclear fragmentation at 10 uM after 12 hrs by propidium iodide staining based FACS analysis; format: cell-based; conditions: human
# [34] = organism: Homo sapiens; assay: Stabilization of 32P-ATP labeled human Hum21 [5'-G3(T2AG3)3-3'] G-quadruplex DNA assessed as protection against S1 nuclease-mediated degradation at 2.5 to 7.5 uM pre-incubated for 4 hrs before S1 nuclease addition by PAGE method; outline: as §2
# T1 sequence (O14746 whole entry): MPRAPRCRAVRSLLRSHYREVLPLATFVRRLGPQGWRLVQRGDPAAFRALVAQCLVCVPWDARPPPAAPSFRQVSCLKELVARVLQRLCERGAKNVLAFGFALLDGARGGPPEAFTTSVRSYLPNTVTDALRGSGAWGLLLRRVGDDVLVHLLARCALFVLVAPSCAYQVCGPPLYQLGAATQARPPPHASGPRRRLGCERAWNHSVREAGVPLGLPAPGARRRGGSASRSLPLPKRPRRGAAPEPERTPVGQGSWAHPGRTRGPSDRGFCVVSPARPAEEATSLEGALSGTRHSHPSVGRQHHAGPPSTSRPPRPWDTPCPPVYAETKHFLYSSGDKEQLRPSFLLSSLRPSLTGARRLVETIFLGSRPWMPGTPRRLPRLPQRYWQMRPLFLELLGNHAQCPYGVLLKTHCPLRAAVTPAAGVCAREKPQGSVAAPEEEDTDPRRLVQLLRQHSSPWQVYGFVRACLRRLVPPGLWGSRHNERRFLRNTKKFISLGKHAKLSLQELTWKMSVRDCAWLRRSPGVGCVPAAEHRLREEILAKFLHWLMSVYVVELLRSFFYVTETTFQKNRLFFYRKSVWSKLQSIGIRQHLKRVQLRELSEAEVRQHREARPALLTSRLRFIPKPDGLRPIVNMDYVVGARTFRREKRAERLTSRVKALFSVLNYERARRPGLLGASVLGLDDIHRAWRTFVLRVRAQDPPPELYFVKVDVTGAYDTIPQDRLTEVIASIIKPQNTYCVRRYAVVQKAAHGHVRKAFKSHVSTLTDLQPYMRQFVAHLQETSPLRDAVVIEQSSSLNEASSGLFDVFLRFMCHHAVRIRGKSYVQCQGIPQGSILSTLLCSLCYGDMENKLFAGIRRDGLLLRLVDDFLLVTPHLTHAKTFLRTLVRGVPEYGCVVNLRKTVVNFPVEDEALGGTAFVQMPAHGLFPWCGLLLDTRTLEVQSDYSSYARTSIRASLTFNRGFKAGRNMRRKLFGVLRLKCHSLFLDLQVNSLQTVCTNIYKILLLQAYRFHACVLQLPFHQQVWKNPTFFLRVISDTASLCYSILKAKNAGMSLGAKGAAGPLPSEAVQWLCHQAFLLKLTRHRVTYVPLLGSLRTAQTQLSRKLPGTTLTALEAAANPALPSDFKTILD
Compound,Kd [1] [µM],Activity [2],DC50 [3] [µM],DC50 [4],DC50 [5],Activity [6],ΔTm [7] [°C],ΔTm [8] [°C],Kd [9] [µM],Ratio [10],IC50 [11] [µM],inhibition [12],concentration giving total telomerase inhibition [13] [µM],inhibition [14],Activity [15],Kd [16] [µM],Kd [17] [µM],Kd [18] [µM],Activity [19],Activity [21],further results
CN1CCN(CCCCn2c3ccc(-c4nc5cc(N6CCOCC6)ccc5[nH]4)cc3c3cc(-c4nc5cc(N6CCOCC6)ccc5[nH]4)ccc32)CC1,0.19,inactive,1.01,Not Active,Not Active,Active,8,7,312,650,1.6,Active,3,Active,inactive,0.33,0.48,,,,
CN1CCN(CCCCn2c3ccc(-c4nc5cc(N6CCN(CCO)CC6)ccc5[nH]4)cc3c3cc(-c4nc5cc(N6CCN(CCO)CC6)ccc5[nH]4)ccc32)CC1,0.08,inactive,1.12,,,Active,15,19,25,500,0.6,Active,1,Active,inactive,0.03,0.05,0.03,Active,Non-toxic,DC50 ([4]; read-out: DC50): 7.71 µM; DC50 ([5]; read-out: DC50): > 8 µM; Activity [20]: Active; Activity [22]: Active; Activity [23]: Active; Activity [24]: Active; IC50 [25]: 8 µM; IC50 [26]: 8 µM; IC50 [27]: 8 µM; Activity [28]: 55%; Drug uptake [29]: Active; Drug uptake [30]: Active; Drug uptake [31]: Active; Activity [32]: Active; Activity [33]: Non-toxic
CN1CCN(CCCCn2c3ccc(-c4nc5cc(N6CCN(C)CC6)ccc5[nH]4)cc3c3cc(-c4nc5cc(N6CCN(C)CC6)ccc5[nH]4)ccc32)CC1,0.15,inactive,0.61,Not Active,Not Active,Active,12,16,196,576,0.9,Active,1,Active,inactive,0.13,0.34,0.1,inactive,Non-toxic,Activity [34]: Active; Activity [22]: Active; Activity [23]: Active; Activity [24]: Active; IC50 [25]: 8 µM; IC50 [26]: 8 µM; IC50 [27]: 8 µM; Activity [28]: 25%; Drug uptake [29]: Active; Drug uptake [30]: Active; Drug uptake [31]: Active; Activity [32]: Active; Activity [33]: Non-toxic
CN1CCN(CCCCn2c3ccc(-c4nc5cc(-c6nc7cc(N8CCN(C)CC8)ccc7[nH]6)ccc5[nH]4)cc3c3cc(-c4nc5cc(-c6nc7cc(N8CCN(C)CC8)ccc7[nH]6)ccc5[nH]4)ccc32)CC1,0.18,inactive,1.36,Not Active,Not Active,Active,10,10,89,234,1.8,Active,3,Active,Active,0.23,0.38,0.15,,,
